Where “and” joins values, the source holds several entries; their conditions need not be identical. Equal values may be shown once. Calls of active or inactive are those of the source.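 How the source made its calls: active means compounds lowering the viability signal whose fitted AC50 is no more than ten times their top tested dose; inconclusive means flat fit with a 30 to 70% drop, or poor fit; inactive means the rest.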
Assays:
[1] = toxicity in U2OS HRE-luc cells, zinc medium, dose response, cytotoxicity control for HIF pathway activator project, zinc-supplemented medium, dry powder (AID 504323); details: U2OS HRE-luciferase cells, viability toxicity, luminescence; at 38 µM (top of the series)
Summary of the method: (§1)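 Assay system: U2OS 3×HRE-luciferase reporter cells. Amount: 6,000 cells per well. Buffer or medium: 50 µM zinc sulfate final. Dosing: Eight-point compound series with threefold dilution steps. Schedule: 24 h attachment, then 24 h compound exposure at 37 °C. Technique: CellTiter-Glo luminescence for cell viability.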

[2] = system: U2OS HRE-luciferase cells, viability toxicity, luminescence; experiment: as above
Summary of the method: as §1

SMILES | activity change, negative = toxicity [1] | AC50 [2]
c1ccc(-c2nnc(-c3ccccn3)nc2N2CCC(c3ccccc3)C2)cc1 (centres undefined) | -12.2% (inactive) | –
c1ccc(-c2nnc(Nc3nc(-c4ccccn4)nnc3-c3ccccc3)s2)cc1 | – | > 38 µM (inactive)
Cc1ccc(Nc2nc(-c3ccccn3)nnc2-c2ccccc2)cn1 | 3.19% (inactive) | –
O=C(c1cc(-c2ccccc2)on1)N1CCN(c2ccncc2)CC1 | -1.95% (inactive) | –
O=C(NCCCN1CCOCC1)c1cc(-c2ccccc2)on1 | 15.2% (inactive) | –
c1ccc(CNc2nc(-c3ccccn3)nnc2-c2ccccc2)cc1 | 11.5% (inactive) | –
O=C(NC1Cc2ccccc2C1)c1cc(-c2ccccc2)on1 | -8.56% (inactive) | –
OCC1CCN(Cc2ccc(O)c3ncccc23)CC1 | -18.1% (inactive) | –
CN1CCN(C(=O)c2cc(-c3ccccc3)on2)CC1 | 2.31% (inactive) | –
O=C(NCCN1CCCCC1)c1cc(-c2ccccc2)on1 | 14.1% (inactive) | –
O=C(c1cc(-c2ccccc2)on1)N1CCc2cccnc21 | -4.78% (inactive) | –
OCCCNc1nc(-c2ccccn2)nnc1-c1ccccc1 | 17.6% (inactive) | –
O=C(c1cc(-c2ccccc2)on1)N1CCC(CO)CC1 | 9.31% (inactive) | –
c1ccc(-c2nnc(-c3ccccn3)nc2Nc2cnc3ccccc3n2)cc1 | – | 10.1 µM
O=C(Nc1ncc(-c2ccccc2)o1)c1cc(-c2ccccc2)on1 | -2.78% (inactive) | –
Cc1ccc(CNc2nc(-c3ccccn3)nnc2-c2ccccc2)cc1 | 4.61% (inactive) | –
c1ccc(-c2nnc(-c3ccccn3)nc2NCCN2CCOCC2)cc1 | 3.62% (inactive) | –
CCCCNC(=O)c1cc(-c2ccccc2)on1 | 15.6% (inactive) | –
c1ccc(-c2nnc(-c3ccccn3)nc2N2CCN(c3ccncc3)CC2)cc1 | 16.2% (inactive) | –
CN(C)CCNC(=O)c1cc(-c2ccccc2)on1 | 7.75% (inactive) | –
CC(C)(C)OC(=O)N1CCN(Cc2ccc(O)c3ncccc23)CC1 | 6.73% (inactive) | –
Cc1cccc(CNC(=O)c2cc(-c3ccccc3)on2)c1 | -2.43% (inactive) | –
CC1CN(Cc2ccc(O)c3ncccc23)CC(C)O1 (centres undefined) | -3.44% (inactive) | –
O=C(c1cc(-c2ccccc2)on1)N1CCC(N2CCOCC2)CC1 | 2.52% (inactive) | –
COc1ccccc1N1CCN(Cc2ccc(O)c3ncccc23)CC1 | -14.5% (inactive) | –
O=C(Nc1nnc(-c2ccccc2)s1)c1cc(-c2ccccc2)on1 | 16.2% (inactive) | –
Cc1ccccc1CNC(=O)c1cc(-c2ccccc2)on1 | 6.54% (inactive) | –

SMILES | activity change, negative = toxicity [1] | AC50 [2]
Cn1c(-c2ccccc2)cnc1NC(=O)c1cc(-c2ccccc2)on1 | -1.6% (inactive) | –
Oc1ccc(CNC2CCc3ccccc32)c2cccnc12 (centres undefined) | -6.14% (inactive) | –
c1ccc(-c2cnc(Nc3nc(-c4ccccn4)nnc3-c3ccccc3)s2)cc1 | 10.3% (inactive) | –
Cn1c(-c2ccccc2)cnc1Nc1nc(-c2ccccn2)nnc1-c1ccccc1 | – | > 38 µM (inactive)
Cn1c(NC(=O)c2cc(-c3ccccc3)on2)nc2ccccc21 | 16% (inactive) | –
OCC1CCN(c2nc(-c3ccccn3)nnc2-c2ccccc2)CC1 | 10.9% (inactive) | –
COc1cccc(CNc2nc(-c3ccccn3)nnc2-c2ccccc2)c1 | -8.43% (inactive) | –
c1ccc(-c2nnc(-c3ccccn3)nc2NCC2CC2)cc1 | 20.9% (inactive) | –
CC(C)(C)CCNc1nc(-c2ccccn2)nnc1-c1ccccc1 | -16.3% (inactive) | –
c1ccc(-c2nnc(-c3ccccn3)nc2NCC2CCOCC2)cc1 | 14.9% (inactive) | –
O=C(NCC1CC1)c1cc(-c2ccccc2)on1 | 22.5% (inactive) | –
O=C(c1cc(-c2ccccc2)on1)N1CCC(N2CCCC2)CC1 | 4.1% (inactive) | –
c1ccc(-c2nnc(-c3ccccn3)nc2NCCCN2CCOCC2)cc1 | 23.8% (inactive) | –
c1ccc(-c2nnc(-c3ccccn3)nc2N2CCC(C3CCCCC3)C2)cc1 (centres undefined) | 25.2% (inactive) | –
O=C(NC1CCc2ccccc2C1)c1cc(-c2ccccc2)on1 (centres undefined) | – | > 38 µM (inactive)
Cc1ccccc1CNc1nc(-c2ccccn2)nnc1-c1ccccc1 | -8.68% (inactive) | –
Cc1cccc(NC(=O)c2cc(-c3ccccc3)on2)n1 | 2.1% (inactive) | –
c1ccc(-c2ccc(CNc3nc(-c4ccccn4)nnc3-c3ccccc3)cc2)cc1 | 7.11% (inactive) | –
Clc1cccc(CNc2nc(-c3ccccn3)nnc2-c2ccccc2)c1 | -1.81% (inactive) | –
O=C(Nc1nc(-c2ccccc2)cs1)c1cc(-c2ccccc2)on1 | 7.74% (inactive) | –
O=C(NCc1ccccc1)c1cc(-c2ccccc2)on1 | 4.7% (inactive) | –
c1ccc(-c2nnc(-c3ccccn3)nc2Nc2nc3ccccc3s2)cc1 | – | 8.1 µM
O=C(NCCCO)c1cc(-c2ccccc2)on1 | 3.54% (inactive) | –
Cc1cccc(Nc2nc(-c3ccccn3)nnc2-c2ccccc2)n1 | -13.3% (inactive) | –
CC(C)(C)CCNC(=O)c1cc(-c2ccccc2)on1 | -8.3% (inactive) | –
COc1ccc(CNc2nc(-c3ccccn3)nnc2-c2ccccc2)cc1 | 1.65% (inactive) | –
O=C(Nc1ccc2ccccc2n1)c1cc(-c2ccccc2)on1 | 16.8% (inactive) | –

SMILES | activity change, negative = toxicity [1] | AC50 [2]
CN1CCN(c2nc(-c3ccccn3)nnc2-c2ccccc2)CC1 | -11.4% (inactive) | –
O=C(Nc1nc2ccccc2s1)c1cc(-c2ccccc2)on1 | 18.7% (inactive) | –
O=C(Nc1cnc2ccccc2c1)c1cc(-c2ccccc2)on1 | 5.21% (inactive) | –
CN(C)c1nc(-c2ccccn2)nnc1-c1ccccc1 | 33.4% (inactive) | –
CC(Nc1nc(-c2ccccn2)nnc1-c1ccccc1)c1ccccc1 (centres undefined) | -0.542% (inactive) | –
O=C(NCCCn1ccnc1)c1cc(-c2ccccc2)on1 | -5.48% (inactive) | –
c1ccc(-c2csc(Nc3nc(-c4ccccn4)nnc3-c3ccccc3)n2)cc1 | -2.4% (inactive) | –
O=C(NCC1CCCCC1)c1cc(-c2ccccc2)on1 | -11% (inactive) | –
Oc1ccc(CN2CCC(Cc3ccccc3)CC2)c2cccnc12 | -1.98% (inactive) | –
C[C@H](Nc1nc(-c2ccccn2)nnc1-c1ccccc1)C1CCCCC1 | -13.5% (inactive) | –
Cc1ccc(CNC(=O)c2cc(-c3ccccc3)on2)cc1 | -12.8% (inactive) | –
Oc1ccc(CN2CCc3ccccc3C2)c2cccnc12 | -93.5% (inactive) and -0.278% (inactive) | –
c1ccc(-c2nnc(-c3ccccn3)nc2NCc2cccnc2)cc1 | 30.2% (inactive) | –
Cc1cccc(CNc2nc(-c3ccccn3)nnc2-c2ccccc2)c1 | -2.48% (inactive) | –
C=CCNc1nc(-c2ccccn2)nnc1-c1ccccc1 | 29% (inactive) | –
c1ccc(-c2nnc(-c3ccccn3)nc2N2CCC(N3CCOCC3)CC2)cc1 | 21.5% (inactive) | –
O=C(Nc1cn2ccccc2n1)c1cc(-c2ccccc2)on1 | 10.3% (inactive) | –
c1ccc(CCNc2nc(-c3ccccn3)nnc2-c2ccccc2)cc1 | -7.93% (inactive) | –
c1ccc(-c2nnc(-c3ccccn3)nc2NCCc2ccccn2)cc1 | 12.3% (inactive) | –
Cc1ccc(NC(=O)c2cc(-c3ccccc3)on2)cn1 | -11.1% (inactive) | –
O=C(NCCCCO)c1cc(-c2ccccc2)on1 | 6.82% (inactive) | –
O=C(NCCN1CCOCC1)c1cc(-c2ccccc2)on1 | 10.8% (inactive) | –
O=C(Nc1ncc2ccccc2n1)c1cc(-c2ccccc2)on1 | -15.3% (inactive) | –
c1ccc(-c2nnc(-c3ccccn3)nc2NCc2ccccn2)cc1 | -3.76% (inactive) | –
c1ccc(-c2cccc(CNc3nc(-c4ccccn4)nnc3-c3ccccc3)c2)cc1 | 21.1% (inactive) | –

Reference: PubChem BioAssay AID504323 (Broad Institute, 2011)
